Key:
Mus musculus [1] = test: Survivors at day 30 when a dose of 20 mg/kg administered to P388 leukemia model when tested in 10 mice; assay type: functional
How it was run: (§1)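 P388 leukaemia in CDF1 hybrid mice, 10 per group. At D0, 10^6 viable cells were inoculated ip, followed by a single ip dose of drug in distilled water on D1. Weight change, median survival day, T/C (treated/control median survival × 100) and survivors at D30 were recorded. Controls were 20 mice.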

Mus musculus [2] = test: Survivors at day 30 when a dose of 10 mg/kg administered to P388 leukemia infected when tested in 10 mice; assay type: functional; how it was run: as §1
Mus musculus [3] = test: Survivors at day D30 when a dose of 20 mg/kg administered intravenously to L1210 leukemia mice model; assay type: functional; details: route intravenous
Mus musculus [4] = test: Antitumor activity against C38 adenocarcinoma cells at a dose of 50 mg/kg administered intravenously in mice; tumor volume at D38 (T/C); assay type: functional, MC-38; details: route intravenous
How it was run: (§2)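 Hybrid BD F1 mice, 10 per group, were implanted sc with a standard 3-mm3 C38 colon adenocarcinoma fragment. Drugs were given iv at the stated doses on D1 or on D2 + D9. Read-out was tumor size in treated versus control mice (T/C) at the day stated.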

Mus musculus [5] = test: Weight change in g when a dose of 10 mg/kg administered intraperitoneally to B16 melanoma infected mice; assay type: functional; details: route intraperitoneal
How it was run: (§3)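 Hybrid BDF1 mice were inoculated ip at D0 with 0.5 mL of B16 melanoma homogenate (1 g tumor in 10 mL physiological serum). Drug was given ip daily on days 1-9, with cis-platinum 0.5 mg/kg as positive control on the same schedule.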

Mus musculus [6] = test: Antitumor activity against C38 adenocarcinoma model at a dose of 25 mg/kg administered intravenously in mice; tumor volume at D38 (T/C); assay type: functional; details: route intravenous; how it was run: as §2
Mus musculus [7] = test: Median survival day of B16 melanoma infected mice, when a dose of 1.25 mg/kg administered intraperitoneally; details: route intraperitoneal
Mus musculus [8] = test: Antitumor activity against P388 cells at a dose of 10 mg/kg administered intraperitoneally to mice; assay type: functional; details: route intraperitoneal
Mus musculus [9] = test: Survivors at day 60 when a dose of 5 mg/kg to B16 melanoma infected mice; 0/10; assay type: functional
Mus musculus [10] = test: Median survival day in P388 leukemia model when a dose of 40 mg/kg administered intraperitoneally; assay type: functional; details: route intraperitoneal; how it was run: as §1
Mus musculus [11] = test: Antitumor activity against B16 melanoma cells at a dose of 20 mg/kg administered intraperitoneally to mice; assay type: functional; details: route intraperitoneal
How it was run: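 Hybrid BD F1 mice were inoculated ip at D0 with 0.5 mL of B16 melanoma homogenate (1 g tumor in 10 mL physiological serum). Drugs were given ip daily D1-9. Cisplatin 0.5 mg/kg was the positive control under the same schedule.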

Mus musculus [12] = test: Weight change in g when a dose of 30 mg/kg administered intraperitoneally to mice; assay type: functional; details: route intraperitoneal
Mus musculus [13] = test: Weight change in g when a dose of 80 mg/kg administered intraperitoneally to P388 leukemia model; details: route intraperitoneal
Mus musculus [14] = test: Survivors at day 30 when a dose of 100 mg/kg administered intravenously to P388 leukemia mice model; 1/10; assay type: functional; details: route intravenous
How it was run: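 P388 leukaemia in CDF1 hybrid mice, 10 per group. At D0, 10^6 viable cells were inoculated ip, followed by a single iv dose on D1. Weight change, median survival day, T/C (treated/control median survival × 100) and survivors at D30 were recorded.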

Mus musculus [15] = test: Survivors at day D30 when a dose of 20 mg/kg administered intravenously to L1210 leukemia mice model; 0/10; assay type: functional; details: route intravenous
Mus musculus [16] = test: Weight change in g when a dose of 2.5 mg/kg administered intraperitoneally B16 melanoma infected mice; assay type: functional; details: route intraperitoneal; how it was run: as §3
Mus musculus [17] = test: Weight change in g when a dose of 5 mg/kg administered intraperitoneally B16 melanoma infected mice; assay type: functional; details: route intraperitoneal; how it was run: as §3
Mus musculus [18] = test: Median survival day in L1210 leukemia mice model when a dose of 40 mg/kg administered intravenously; assay type: functional; details: route intravenous
How it was run: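 L1210 leukaemia in CDF1 hybrid male or female mice, 10 per group. At D0, 10^5 viable cells were inoculated ip, followed by a single iv dose on D1. Median survival day was recorded, and T/C was calculated as treated/control median survival × 100.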

Mus musculus [19] = test: Weight change in g when a dose of 20 mg/kg intravenous administration to L1210 leukemia mice model; assay type: functional
How it was run: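 Mice received 10^5 L1210 leukemia cells ip at D0, then a single iv drug dose at D1. Read-outs were weight change (g), median survival day, T/C % and survivors at D30.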

Mus musculus [20] = test: Antitumor activity against L1210 cells at a dose of 40 mg/kg administered intravenously to mice; assay type: functional; details: route intravenous
How it was run: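 P388 (10^6 cells) or L1210 (10^5 cells) leukemia was inoculated ip in mice at D0, followed by a single iv drug treatment on D1. Weight change was recorded. T/C % = median survival day of treated / controls × 100; survivors noted at D30; 10-15 mice per group.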

Mus musculus [21] = test: In vivo toxicity test on P388 cells at a dose of 50 mg/kg administered intravenously to P388 leukemia mice model; assay type: functional; details: route intravenous
How it was run: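 Mice (10 per group) were inoculated ip at D0 with 10^6 P388 leukemia cells and given a single iv dose at D1. Read-outs were weight change (g), median survival day, T/C % versus controls and survivors at D30.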

Mus musculus [22] = test: Weight change in g when a dose of 10 mg/kg administered intraperitoneally B16 melanoma infected mice; assay type: functional; details: route intraperitoneal; how it was run: as §3
Mus musculus [23] = test: Antitumor activity against C38 adenocarcinoma cells at a dose of 50 mg/kg administered intravenously to mice; tumor volume at D32 (T/C); assay type: functional, MC-38; details: route intravenous; how it was run: as §2

`Cc1cnc(NCCCN(C)C)c2c3cc(O)ccc3n(C)c12` was tested, and the Survivors (Mus musculus [1]) was 1, the Survivors (Mus musculus [2]) was 1 and the Survivors (Mus musculus [3]) was 0. For the same molecule, the Tumor volume (Mus musculus [4]) was 0%, the Weight change (Mus musculus [5]) was -1.9 g and the Tumor volume (Mus musculus [6]) was 0%. It also gave a Median survival day (Mus musculus [7]) of 29.75 and a T/C (Mus musculus [8]) of 167%.
Work on `CCN(CC)CCCNc1[nH]cc(C)c2nc3ccc(O)cc3c1-2` yielded a Survivors (Mus musculus [9]) of 0, a Median survival day (Mus musculus [10]) of 15.9 and a T/C (Mus musculus [11]) of 211%. For the same molecule, the Weight change (Mus musculus [12]) was -1 g and the Weight change (Mus musculus [13]) was -1.7 g.
In the case of `CCN(CC)CCCNc1ncc(C)c2c1c1cc(O)ccc1n2C`, the Survivors (Mus musculus [14]) is reported as 1, the Survivors (Mus musculus [15]) is reported as 0 and the Weight change (Mus musculus [16]) is reported as 0.6 g. It also gave a Weight change (Mus musculus [17]) of 0.2 g, a Median survival day (Mus musculus [18]) of 13.3 and a Weight change (Mus musculus [19]) of -0.4 g. The T/C (Mus musculus [20]) was 149%, the T/C (Mus musculus [21]) was 174% and the Weight change (Mus musculus [22]) was -1 g. For the same molecule, the Tumor volume (Mus musculus [23]) was 18%.

From ChEMBL document CHEMBL1124035, “1-Amino-substituted 4-methyl-5H-pyrido[4,3-b]indoles (gamma-carbolines) as tricyclic analogues of ellipticines: a new class of antineoplastic agents” (1988)
